The text below walks through data of ChEMBL document CHEMBL5038638, “Structure-Activity Relationship Study of Subtype-Selective Positive Modulators of KCa2 Channels” (J Med Chem, 2022).

Holding throughout (format): cell-based
The target in assay [1] is Small conductance calcium-activated potassium channel protein 2 (Rattus norvegicus, UniProt P70604). Briefly: Potentiation of rat KCa2.2a expressed in HEK293 cells at -90 mV holding potential measured at 1 to 2 days by patch clamp electrophysiology. In a few lines:
(§1)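 Inside-out patches from HEK293 cells transfected (calcium-phosphate) with channel cDNA plus CaM and GFP (7:4:2). Bath (mM): 140 KCl, 10 Hepes pH 7.2, 1 EGTA, 0.1 dibromo-BAPTA, 1 HEDTA, with Ca2+ added to set free Ca2+, verified against a fluorescence standard curve. Currents taken at –90 mV and normalized to the maximal-compound response. EC50 and Hill coefficient came from a concentration–response fit. Efficacy was the maximal-compound current relative to the current at 10 µM Ca2+.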

Assay [2] deals with Small conductance calcium-activated potassium channel protein 2 (Rattus norvegicus) (UniProt P70604). Kind of assay: Potentiation of rat KCa2.2a expressed in HEK293 cells at 0.01 to 100 uM with -90 mV holding potential measured at 1 to 2 days by patch clamp electrophysiology relative to calcium. The conditions noted are these: filed as positive allosteric modulator, dose 0.01-100 µM, time 1-2 day. In a few lines: as §1
A general note: The patch-clamp technique gives a direct electrical read-out from membranes.

The target of assay [3] is Calcium-activated potassium channel subunit alpha-1 (Homo sapiens) (UniProt Q12791). Kind of assay: Potentiation of human KCa1.1 expressed in HEK293 cells at 100 uM with -90 mV holding potential measured at 1 to 2 days by patch clamp electrophysiology. As to conditions: time 1-2 day.
In assay [4] the target is Small conductance calcium-activated potassium channel protein 1 (Homo sapiens) (UniProt Q92952). Kind of assay: Potentiation of human KCa2.1 expressed in HEK293 cells at 0.01 to 100 uM with -90 mV holding potential measured at 1 to 2 days by patch clamp electrophysiology relative to calcium. As to conditions: dose 0.01-100 µM, time 1-2 day. In a few lines: as §1
Assay [5] has as its target T1, Small conductance calcium-activated potassium channel protein 3 (Homo sapiens, UniProt Q9UGI6). Briefly: Potentiation of human KCa2.3 expressed in HEK293 cells at -90 mV holding potential measured at 1 to 2 days by patch clamp electrophysiology relative to calcium. In short, it runs like this: as §1
The target of assay [6] is Intermediate conductance calcium-activated potassium channel protein 4 (Homo sapiens) (UniProt O15554). Kind of assay: Potentiation of human KCa3.1 expressed in HEK293 cells at 0.01 to 100 uM with -90 mV holding potential measured at 1 to 2 days by patch clamp electrophysiology relative to calcium. The conditions noted are these: dose 0.01-100 µM, time 1-2 day. In short, it runs like this:
as §1

Another assay has as its system N1E-115. Kind of assay: Inhibition of mouse Nav1.2 expressed in mouse N1E-115 cells at 100 uM with -90 mV holding potential measured by patch clamp electrophysiology.
In assay [7] the target is T1, Small conductance calcium-activated potassium channel protein 3. Kind of assay: Potentiation of human KCa2.3 expressed in HEK293 cells at -90 mV holding potential measured at 1 to 2 days by patch clamp electrophysiology. In a few lines:
as §1

Molecules are shown by their SMILES. Activity calls are given as the source filed them. The rule behind the calls is not given here.

Small conductance calcium-activated potassium channel protein 2 (Rattus norvegicus), sequence (P70604 whole entry): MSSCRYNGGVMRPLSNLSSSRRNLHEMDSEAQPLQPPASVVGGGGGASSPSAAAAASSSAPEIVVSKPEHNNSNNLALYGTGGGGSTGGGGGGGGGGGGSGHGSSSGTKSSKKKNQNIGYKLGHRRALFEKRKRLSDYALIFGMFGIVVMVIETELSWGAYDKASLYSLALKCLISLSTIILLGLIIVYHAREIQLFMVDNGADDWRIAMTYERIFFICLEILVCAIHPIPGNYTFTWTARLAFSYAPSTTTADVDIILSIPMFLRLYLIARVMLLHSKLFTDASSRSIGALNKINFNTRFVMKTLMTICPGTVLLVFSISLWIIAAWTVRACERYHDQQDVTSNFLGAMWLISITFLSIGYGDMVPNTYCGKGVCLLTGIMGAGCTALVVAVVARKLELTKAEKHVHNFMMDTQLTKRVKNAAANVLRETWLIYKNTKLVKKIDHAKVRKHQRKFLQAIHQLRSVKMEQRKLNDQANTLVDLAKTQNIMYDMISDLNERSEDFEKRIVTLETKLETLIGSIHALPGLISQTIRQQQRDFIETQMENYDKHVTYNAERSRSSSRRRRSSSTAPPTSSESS
Small conductance calcium-activated potassium channel protein 2, sequence (P70604 whole entry): as above
Calcium-activated potassium channel subunit alpha-1 (Homo sapiens), sequence (Q12791 whole entry): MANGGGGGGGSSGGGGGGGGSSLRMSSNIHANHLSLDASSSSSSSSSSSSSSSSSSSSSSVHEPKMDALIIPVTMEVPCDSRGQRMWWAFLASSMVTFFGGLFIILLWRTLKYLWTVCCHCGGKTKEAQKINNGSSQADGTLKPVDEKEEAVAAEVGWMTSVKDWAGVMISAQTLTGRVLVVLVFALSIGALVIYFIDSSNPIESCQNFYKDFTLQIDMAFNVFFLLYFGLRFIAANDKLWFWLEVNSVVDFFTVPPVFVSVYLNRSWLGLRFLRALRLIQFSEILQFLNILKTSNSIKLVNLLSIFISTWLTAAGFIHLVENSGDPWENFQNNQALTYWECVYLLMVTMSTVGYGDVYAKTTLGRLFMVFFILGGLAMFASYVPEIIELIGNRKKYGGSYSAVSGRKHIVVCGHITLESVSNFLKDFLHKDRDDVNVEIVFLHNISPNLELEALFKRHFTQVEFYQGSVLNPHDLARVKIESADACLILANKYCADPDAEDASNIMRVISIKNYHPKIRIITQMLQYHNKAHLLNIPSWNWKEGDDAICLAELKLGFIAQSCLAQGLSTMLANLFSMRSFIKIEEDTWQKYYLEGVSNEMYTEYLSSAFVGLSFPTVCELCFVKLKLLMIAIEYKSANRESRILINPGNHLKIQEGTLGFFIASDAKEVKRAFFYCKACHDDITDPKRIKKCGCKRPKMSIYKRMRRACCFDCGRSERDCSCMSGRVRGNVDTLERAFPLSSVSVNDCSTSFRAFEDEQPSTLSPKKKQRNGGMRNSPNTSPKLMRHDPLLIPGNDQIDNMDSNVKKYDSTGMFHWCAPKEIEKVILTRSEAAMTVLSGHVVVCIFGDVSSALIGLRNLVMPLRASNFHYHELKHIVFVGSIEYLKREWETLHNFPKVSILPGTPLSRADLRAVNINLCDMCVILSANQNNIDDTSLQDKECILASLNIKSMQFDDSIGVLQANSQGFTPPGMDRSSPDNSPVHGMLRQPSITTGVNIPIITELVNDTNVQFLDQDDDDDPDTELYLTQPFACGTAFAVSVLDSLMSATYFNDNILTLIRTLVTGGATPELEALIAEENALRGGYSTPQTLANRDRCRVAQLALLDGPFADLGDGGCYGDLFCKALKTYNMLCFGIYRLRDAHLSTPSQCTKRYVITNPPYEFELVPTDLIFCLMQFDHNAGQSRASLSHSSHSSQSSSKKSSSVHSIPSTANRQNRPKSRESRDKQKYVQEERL
Intermediate conductance calcium-activated potassium channel protein 4 (Homo sapiens), sequence (O15554 whole entry): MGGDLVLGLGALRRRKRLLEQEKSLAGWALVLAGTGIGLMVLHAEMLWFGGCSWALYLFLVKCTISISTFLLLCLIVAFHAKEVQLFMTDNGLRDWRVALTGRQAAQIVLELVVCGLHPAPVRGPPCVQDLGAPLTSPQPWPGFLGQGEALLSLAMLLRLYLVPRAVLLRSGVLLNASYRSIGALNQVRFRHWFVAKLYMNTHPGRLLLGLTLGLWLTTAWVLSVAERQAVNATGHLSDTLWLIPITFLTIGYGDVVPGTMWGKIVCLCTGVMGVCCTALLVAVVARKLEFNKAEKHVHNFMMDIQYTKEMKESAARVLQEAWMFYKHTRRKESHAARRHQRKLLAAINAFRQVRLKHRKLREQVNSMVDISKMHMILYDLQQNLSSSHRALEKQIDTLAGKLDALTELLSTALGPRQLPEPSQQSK
Small conductance calcium-activated potassium channel protein 1 (Homo sapiens), sequence (Q92952 whole entry): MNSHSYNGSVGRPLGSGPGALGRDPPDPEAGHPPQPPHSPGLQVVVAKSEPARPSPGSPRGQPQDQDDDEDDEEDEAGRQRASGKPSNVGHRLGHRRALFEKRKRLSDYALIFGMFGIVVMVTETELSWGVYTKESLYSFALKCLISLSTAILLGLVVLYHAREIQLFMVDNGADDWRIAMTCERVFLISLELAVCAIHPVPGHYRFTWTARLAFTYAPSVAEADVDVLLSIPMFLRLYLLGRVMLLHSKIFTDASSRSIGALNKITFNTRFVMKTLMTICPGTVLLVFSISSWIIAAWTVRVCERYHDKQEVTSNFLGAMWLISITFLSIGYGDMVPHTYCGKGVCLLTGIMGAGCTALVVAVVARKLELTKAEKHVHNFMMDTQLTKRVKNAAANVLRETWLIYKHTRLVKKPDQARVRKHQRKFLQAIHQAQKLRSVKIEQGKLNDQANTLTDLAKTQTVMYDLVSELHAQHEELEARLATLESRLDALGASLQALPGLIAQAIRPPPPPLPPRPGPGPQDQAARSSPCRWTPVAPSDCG
T1 sequence (Q9UGI6 whole entry): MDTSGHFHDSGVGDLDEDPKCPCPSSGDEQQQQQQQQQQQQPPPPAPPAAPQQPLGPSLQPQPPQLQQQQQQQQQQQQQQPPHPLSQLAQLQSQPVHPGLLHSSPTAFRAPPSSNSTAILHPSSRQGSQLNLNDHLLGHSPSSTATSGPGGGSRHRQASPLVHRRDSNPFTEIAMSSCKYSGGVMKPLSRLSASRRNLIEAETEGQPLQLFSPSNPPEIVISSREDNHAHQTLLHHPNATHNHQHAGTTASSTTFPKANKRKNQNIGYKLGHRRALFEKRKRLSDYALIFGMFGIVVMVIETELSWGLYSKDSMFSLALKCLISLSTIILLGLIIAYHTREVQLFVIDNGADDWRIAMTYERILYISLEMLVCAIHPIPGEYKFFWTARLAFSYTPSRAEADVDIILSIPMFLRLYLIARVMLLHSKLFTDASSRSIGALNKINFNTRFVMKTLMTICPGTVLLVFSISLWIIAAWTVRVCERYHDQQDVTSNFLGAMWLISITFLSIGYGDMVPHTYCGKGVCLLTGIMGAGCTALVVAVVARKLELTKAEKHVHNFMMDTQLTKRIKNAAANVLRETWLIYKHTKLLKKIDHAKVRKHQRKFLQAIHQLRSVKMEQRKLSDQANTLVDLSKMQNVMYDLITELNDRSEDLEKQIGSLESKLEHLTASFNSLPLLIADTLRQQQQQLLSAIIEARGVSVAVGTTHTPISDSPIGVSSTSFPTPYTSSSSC

As a reminder, the EC50 is the concentration that produces a half-maximal response. Consider `Cc1cc(C)n(-c2cc(Nc3ccc(Cl)cc3F)nc(N)n2)n1`, for which the EC50 in assay [1] is over 100 µM.
For the compound `Cc1cc(Nc2cccc(F)c2F)nc(-n2nc(C)cc2C)n1`, the EC50 in assay [1] came out at 5.03 µM.
By Emax is commonly meant the maximal effect, on the per cent scale that the assay sets. Take `Cc1cc(NC2CCCCC2)nc(-n2nc(C)cc2C)n1`: in assay [1], the EC50 was 7.48 µM. In addition, the maximal effect (Emax) in assay [2] turned out to be 85.6%.
Regarding `Cc1cc(Nc2cc(Cl)cc(C(F)(F)F)c2)nc(-n2nc(C)cc2C)n1`, in assay [1], the EC50 was over 100 µM.
The same measure, in the same setting: then `Cc1cc(C)n(-c2nc(N)cc(Nc3ccc(F)c(Cl)c3)n2)n1`, with 6.59 µM; and `Cc1cc(NCCc2ccc([N+](=O)[O-])cc2)nc(-n2nc(C)cc2C)n1`, with over 100 µM.
Same read-out and setting: then `Cc1cc(C)n(-c2cc(Nc3ccc(C(F)(F)F)c(Cl)c3)nc(N)n2)n1`, with over 100 µM; and `Cc1cc(Nc2ccc(F)c(Cl)c2)nc(-c2coc(C)n2)n1`, with 3.59 µM.
The same measure, in the same setting: as for `Cc1cc(N[C@H]2CC[C@@H](N)CC2)nc(-n2nc(C)cc2C)n1`, the figure is over 100 µM.
In the case of `Cc1cc(N[C@@H](Cc2ccc(C#N)cc2)C(=O)O)nc(-n2nc(C)cc2C)n1`, the EC50 in assay [1] was over 100 µM.
`Cc1cc(N[C@H]2CC[C@@H](CO)CC2)nc(-n2nc(C)cc2C)n1`: in assay [1], the EC50 is over 100 µM.
On the same count and under the same terms, as for `Cc1cc(N[C@@H](Cc2ccc(O)cc2)C(=O)O)nc(-n2nc(C)cc2C)n1`, the figure is over 100 µM; as for `Cc1cc(Nc2ccc(Cl)cc2F)nc(-n2nc(C)cc2C)n1`, 1.99 µM; as for `Cc1cc(Nc2ccc(S)cc2)nc(-n2nc(C)cc2C)n1`, over 100 µM.
Regarding `Cc1cc(Nc2cc(C(=O)O)ccc2F)nc(-n2nc(C)cc2C)n1`, the EC50 in assay [1] is over 30 µM.
Regarding `COc1cc2nc(Nc3cc(C)nc(-n4nc(C)cc4C)n3)[nH]c2cc1OC`, the EC50 in assay [1] is over 100 µM.
The same measure, in the same setting: then `Cc1cn(-c2nc(C)cc(Nc3cc(Cl)ccc3F)n2)cn1`, with 4.51 µM; and `Cc1cc(N[C@H]2CC[C@@H](F)CC2)nc(-n2nc(C)cc2C)n1`, with over 100 µM.
Still for that read-out and setting: as for `Cc1cc(C)n(-c2cc(Nc3cc(F)ccc3Cl)nc(N)n2)n1`, the figure is over 100 µM.
On to `Cc1cc(Nc2ccc(C(F)(F)F)cc2)nc(-n2nc(C)cc2C)n1`, for which the EC50 in assay [1] was 3.45 µM.
The same measure, in the same setting: as for `Cc1cc(Nc2cc(F)ccc2Cl)nc(-n2nc(C)cc2C)n1`, the figure is 2.97 µM; as for `Cc1cc(Nc2cc(F)ccc2F)nc(-n2nc(C)cc2C)n1`, 1.89 µM.
On the same count and under the same terms, then `Cc1cc(Nc2cc(Cl)ccc2F)nc(-c2coc(C)n2)n1`, with 13.8 µM; and `Cc1cc(N[C@H]2CC[C@@H](O)CC2)nc(-n2nc(C)cc2C)n1`, with over 100 µM.
One may read the inhibition as the relative decrease from the control value, in per cent. A higher inhibition goes with a response far below the control. In the case of `Cc1cc(Nc2ccc(F)c(Cl)c2)nc(-n2nc(C)cc2C)n1`, the outcome in assay [3] was inactive. The EC50 in assay [1] is 0.99 µM; in assay [5], 0.19 µM. Moreover, the Emax in assay [2] worked out at 90%; in assay [4], 0%; in assay [6], 28.3%. In the assay on N1E-115, the inhibition was 50%.
For `Cc1cc(C)n(-c2cc(Nc3ccc(F)c(Cl)c3)nc(N)n2)n1`, the EC50 in assay [1] was over 100 µM.
Same read-out and setting: as for `Cc1cc(N[C@H]2CC[C@@H]([N+](=O)[O-])CC2)nc(-n2nc(C)cc2C)n1`, the figure is over 100 µM; as for `Cc1cc(Nc2ccc(C(F)(F)F)c(Cl)c2)nc(-n2nc(C)cc2C)n1`, 3.27 µM.
On the same count and under the same terms, as for `Cc1cc(C)n(-c2cc(Nc3cc(Cl)ccc3F)nc(N)n2)n1`, the figure is over 100 µM; as for `Cc1cc(N[C@@H](Cc2ccc(F)c(F)c2)C(=O)O)nc(-n2nc(C)cc2C)n1`, over 100 µM.
The same measure, in the same setting: as for `Cc1cc(Nc2ccc([N+](=O)[O-])cc2)nc(-n2nc(C)cc2C)n1`, the figure is over 100 µM.
As for `Cc1cc(Nc2cc(Cl)ccc2F)nc(-n2nc(C)cc2C)n1`, the outcome in assay [3] was inactive. For the same compound, the EC50 amounted to 0.64 µM in assay [1] and 0.6 µM in assay [7]. The maximum response (Emax) was 90% in assay [2], 0% in assay [4] and 2.02% in assay [6]. The same compound showed an inhibition in the assay with N1E-115 of 50%.
As for `CO[C@H]1CC[C@@H](Nc2cc(C)nc(-n3nc(C)cc3C)n2)CC1`, in assay [1], the concentration giving a half-maximal response (EC50) came to 49.7 µM. Further, the Emax in assay [2] was determined as 94.6%.
In the case of `Cc1cn(-c2nc(C)cc(Nc3ccc(F)c(Cl)c3)n2)cn1`, in assay [1], the EC50 came out at 38.8 µM.
On the same count and under the same terms, then `Cc1cc(C)n(-c2cc(C)c(Nc3ccc(F)c(Cl)c3)nn2)n1`, with 4.32 µM; and `Cc1cc(C)n(-c2cc(Nc3cccc(Cl)c3)nc(N)n2)n1`, with over 100 µM; and `Cc1cc(C)n(-c2cc(Nc3cc(F)ccc3F)nc(N)n2)n1`, with over 100 µM.
